Results taken from ChEMBL document CHEMBL1287734, “Synthesis, molecular modeling and biological evaluation of guanidine derivatives as novel antitubulin agents” (Bioorg Med Chem, 2010).
The source made the active and inactive calls. The calls are words filed in the database; no cut-off is given here.

Assays:
[1] = Inhibition of bovine brain tubulin polymerization by turbidimetric analysis; set-up: species or system Bos taurus
Outline: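 Purified bovine brain tubulin (10 µM) preincubated with varying compound concentrations in glutamate buffer at 30 °C, then cooled to 0 °C. GTP added, mixtures warmed to 30 °C in cuvettes, and assembly followed by turbidity.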

MCF7 [2] = experiment: Antiproliferative activity against human MCF7 cells after 48 hrs by MTT assay; format: functional, cell-based; conditions: MCF7, 48 h
Outline: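 After 24 h at 37 °C, 5% CO₂, compounds were added at preset concentrations for 48 h. MTT (2.5 mg/mL in PBS) was then added for 4 h, followed by 10% SDS–5% isobutyl alcohol–0.01 M HCl overnight at 37 °C. OD read at 570 nm. Triplicate wells per concentration; each assay run at least three times.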

MCF7 [3] = experiment: Cell cycle arrest in human MCF7 cells assessed as accumulation at G1 phase at 50 nM after 24 hrs by flow cytometry relative to control; format: functional
Outline: (§1)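 Cells treated at 50 nM or 500 nM for 24 h, collected and fixed overnight in 70% ethanol at −20 °C. After two PBS washes, RNase A (0.5 mg/mL) and propidium iodide (2.5 µg/mL) were added for 30 min. DNA content was measured by flow cytometry and the percentage of cells in each cycle phase was determined.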

MCF7 [4] = experiment: Induction of apoptosis in human MCF7 cells assessed as morphological changes at 1 uM after 24 hrs using DAPI staining by fluorescence microscopic analysis; format: functional, cell-based
Outline: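 Cells cultured on 6-well plates and treated at 0 or 1.0 µM for 24 h. Fixed in ice-cold 4% paraformaldehyde for 20 min, then permeabilized in 0.1% sodium citrate/0.1% Triton X-100 for 2 min at 4 °C. Stained with DAPI (300 nM) and examined by fluorescence microscopy for nuclear morphology.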

MCF7 [5] = experiment: Cell cycle arrest in human MCF7 cells assessed as accumulation at G1 phase at 500 nM after 24 hrs by flow cytometry relative to control; format: functional; outline: as §1
MCF7 [6] = experiment: Cell cycle arrest in human MCF7 cells assessed as accumulation at G2/M phase at 50 nM after 24 hrs by flow cytometry relative to control; format: functional; outline: as §1
MCF7 [7] = experiment: Cell cycle arrest in human MCF7 cells assessed as accumulation at sub-G1 phase at 50 nM after 24 hrs by flow cytometry relative to control; format: functional; outline: as §1
MCF7 [8] = experiment: Cell cycle arrest in human MCF7 cells assessed as accumulation at sub-G1 phase at 500 nM after 24 hrs by flow cytometry relative to control; format: functional; outline: as §1
MCF7 [9] = experiment: Cell cycle arrest in human MCF7 cells assessed as accumulation at S phase at 500 nM after 24 hrs by flow cytometry relative to control; format: functional; outline: as §1
MCF7 [10] = experiment: Cell cycle arrest in human MCF7 cells assessed as accumulation at S phase at 50 nM after 24 hrs by flow cytometry relative to control; format: functional; outline: as §1
MCF7 [11] = experiment: Cell cycle arrest in human MCF7 cells assessed as accumulation at G2/M phase after 24 hrs by flow cytometry; format: functional, cell-based; outline: as §1
MCF7 [12] = experiment: Cell cycle arrest in human MCF7 cells assessed as accumulation at G2/M phase at 500 nM after 24 hrs by flow cytometry relative to control; format: functional; outline: as §1
MCF7 [13] = experiment: Cell cycle arrest in human MCF7 cells assessed as accumulation at S phase after 24 hrs by flow cytometry relative to control; format: functional; outline: as §1
MCF7 [14] = experiment: Cell cycle arrest in human MCF7 cells assessed as accumulation at sub-G1 phase after 24 hrs by flow cytometry relative to control; format: functional; outline: as §1
MCF7 [15] = experiment: Cell cycle arrest in human MCF7 cells assessed as accumulation at G2/M phase after 24 hrs by flow cytometry relative to control; format: functional; outline: as §1
MCF7 [16] = experiment: Cell cycle arrest in human MCF7 cells assessed as accumulation at G1 phase after 24 hrs by flow cytometry relative to control; format: functional; outline: as §1

IC50 [1] [µM]	IC50 (MCF7 [2]) [µM]	Compound	other results
28	2.5	N=C(N)N/N=C(/C=C/c1ccc(F)cc1)c1ccccc1	
130	13	COc1cccc(/C=C/C(=N/NC(=N)N)c2ccccc2)c1	
140	17	N=C(N)N/N=C(/C=C/c1ccccc1)c1ccccc1	
140	14	COc1ccc(/C=C/C(=N/NC(=N)N)c2ccccc2)cc1	
170	16	Cc1ccc(/C=C/C(=N/NC(=N)N)c2ccccc2)cc1	
52	4.2	N=C(N)N/N=C(/C=C/c1ccccc1Br)c1ccccc1	
150	14	Cc1ccc(C(/C=C/c2ccccc2)=N\NC(=N)N)cc1	
16	1.2	N=C(N)N/N=C(/C=C/c1ccc(OCc2ccccc2)cc1)c1ccccc1	
24	1.9	N=C(N)N/N=C(/C=C/c1ccccc1)c1ccc(Cl)c(Cl)c1	
42	3.9	N=C(N)N/N=C(/C=C/c1ccccc1F)c1ccccc1	
8.4	0.09	N=C(N)N/N=C(/C=C/c1ccccc1)c1ccc(Br)cc1	Activity (MCF7 [3]): 48.76%; Activity (MCF7 [4]): Active; Activity (MCF7 [5]): 1.5%; Activity (MCF7 [6]): 23.38%; Activity (MCF7 [7]): 2.63%; Activity (MCF7 [8]): 4.52%; Activity (MCF7 [9]): 3.14%; Activity (MCF7 [10]): 14.54%; Activity (MCF7 [11]): Dose-dependent effect; Activity (MCF7 [12]): 54.12%
14	0.7	N=C(N)N/N=C(/C=C/c1ccc(Cl)cc1)c1ccccc1	
12	0.8	N=C(N)N/N=C(/C=C/c1ccc(-c2ccccc2)cc1)c1ccccc1	
10	0.25	N=C(N)N/N=C(/C=C/c1ccc(Br)cc1)c1ccccc1	
		COc1cc2c(c(OC)c1OC)-c1ccc(OC)c(=O)cc1[C@@H](NC(C)=O)CC2 [COLCHICINE]	Activity (MCF7 [13]): 8.16%; Activity (MCF7 [14]): 14.58%; Activity (MCF7 [15]): 43.11%; Activity (MCF7 [16]): 8.58%
84	7.2	COc1ccccc1/C=C/C(=N/NC(=N)N)c1ccccc1	
55	4.2	N=C(N)N/N=C(/C=C/c1ccccc1Cl)c1ccccc1	
15	0.35	N=C(N)N/N=C(/C=C/c1ccccc1)c1ccc(Cl)cc1	
18	1.6	N=C(N)N/N=C(/C=C/c1cccc2ccccc12)c1ccccc1	
85	6.5	N=C(N)N/N=C(/C=C/c1cccc([N+](=O)[O-])c1)c1ccccc1	
150	16	N=C(N)N/N=C(/C=C/c1cccc(F)c1)c1ccccc1	
130	13	COc1ccc(C(/C=C/c2ccccc2)=N\NC(=N)N)cc1	

Compound	IC50 [1] [µM]	IC50 (MCF7 [2]) [µM]	other results
COc1ccc(/C=C\c2cc(OC)c(OC)c(OC)c2)cc1O [COMBRETASTATIN A4]	2.2		
